# Screens: PubChem, several laboratories
# Biofilm kill mix: mixtures killing C. albicans biofilm; AID 1242; inhibition, % at 7.6 µM; actives 0.02% (n = 120,000); C. albicans biofilm persisters + clotrimazole, fluorescence viability; primary screen in compound mixtures of four per well;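 further: compounds exposed to preformed 24 h biofilms for 48 h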
#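 Probe or stimulus – Clotrimazole 50 µg/mL co-treatment · System – C. albicans biofilms · Schedule – 24 h biofilm formation, then 48 h compound exposure, 37 °C · Evaluation – percent inhibition of biofilm viability · Technique – 2-h Alamar Blue fluorescence, 535/590 nm excitation/emission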
# ROMK primary: modulators of human ROMK potassium channel; P48048; Tet-inducible ROMK, thallium flux fluorescence; actives lie on both sides; B-score at 10 µM; AID 1918; actives 2% (n = 130,000);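 active means signal ratio slope over the read window, or its plate-corrected B-score, at least 3 SD from the plate mean, either direction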;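 further: B-score of the F/F0 ratio slope over 7 to 12 s after thallium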
# ROMK hit retest: human ROMK channel modulation, retest confirmation; shares compounds with ROMK primary; ROMK thallium flux, fluorescence ratio; active compounds read low; normalized thallium flux (F/F0 slope) at 10 µM; actives 54% (n = 3,000); AID 1917;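 active means Flux at 10 µM at least 3 SD below or above vehicle control mean in one or both replicates; inconclusive means no clear call, values can overlap the other calls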
# A number is an active result; – = inactive; ? = inconclusive; · = no result shown. The full list was thinned out, with hits kept by preference.
SMILES,Biofilm kill mix,ROMK primary,ROMK hit retest
O=C1C2C3CCC(O3)C2C(=O)N1CCO (configuration not stated),–,·,·
CN(C)C(Cc1ccccc1)C(=O)c1ccccc1 (configuration not stated),–,·,–
O=C(COc1ccc(Cl)cc1)N1CCN(Cc2ccc([N+](=O)[O-])cc2)CC1,–,-6.5,0.049
O=C1NC(=O)C(=Cc2cn(CCOc3ccc4c(c3)OCO4)c3ccccc23)C(=O)N1,·,-5.6,?
O=C1NC(=O)C(=Cc2ccc3c(c2)OCO3)C(=O)N1,–,–,·
Cc1onc(-c2c(Cl)cccc2Cl)c1C(=O)Nc1ccc2c(C(F)(F)F)cc(=O)oc2c1,–,·,·
C=CC(C)C(C(=O)c1ccccc1)N(C)C (configuration not stated),–,–,·
Cc1cc(=O)n(-c2ccccc2)n1-c1ccccc1,–,–,·
CCNC(=S)N1CCn2cccc2C1c1cccnc1 (configuration not stated),–,–,·
COc1ccc(OCC(=O)N2CCN(Cc3nc4cc([N+](=O)[O-])ccc4n3C)CC2)cc1,–,–,·
